# Lipid droplet: modulators of hepatic lipid droplet formation. AML12 mouse hepatocytes, oleate lipid droplets, BODIPY imaging. inhibition, % at 6.5 µM. hit rate 0.4% among 240,000. AID 1656;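 active = lipid droplet intensity inhibited by at least 50%, with more than 500 cells counted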
#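 System: AML12 hepatocytes (mouse). Probe or stimulus: oleic acid at 100 µM to induce lipid droplet formation. Times: overnight treatment with compound plus oleate. Detection: Image-based BODIPY and DAPI two-channel analysis. Evaluation: percent inhibition of filter-corrected integrated lipid droplet intensity per well.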
# SR-BI DiI-HDL act: SR-BI HDL lipid transfer activation; AID 504775; hit rate 0.096% among 320,000; activation, % at 12.5 µM; CHO ldlA[mSR-BI] cells, DiI-HDL uptake fluorescence, 3 h; 100 = double the neutral-control signal;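 active = mean replicate activation of at least 60% and every replicate at or above 60%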;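 note: 0% = median plate neutral-control signal and 100% = twice that signal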
#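 Test system: SR-BI-overexpressing, LDLR-lacking CHO cells; Medium: Ham's F12 with 0.5% BSA, HEPES 25 mM, pH 7.4; Schedule: 3 h, 37 °C; Technique: bottom-read fluorescence, 550/595 nm.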
# SMARCA2 activ: activators of SMARCA2 function; AID 652017; MG213 cells, MMTV-luciferase reporter, dexamethasone, overnight; activation, % at 9.1 µM; hit rate 1% among 370,000; in the data active = activation above about 7.8%;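 note: 0% = vehicle wells and 100% = reference activator wells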
# AHR act: activators of human aryl hydrocarbon receptor; P35869; AHR-responsive luciferase reporter cells, luminescence; activation, % at 5 µM; hit rate 2.5% among 320,000; AID 2796; in the data active = activation above about 47%;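 note: 0% = vehicle wells and 100% = reference agonist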
# Target sequence (P35869 whole entry, looked up): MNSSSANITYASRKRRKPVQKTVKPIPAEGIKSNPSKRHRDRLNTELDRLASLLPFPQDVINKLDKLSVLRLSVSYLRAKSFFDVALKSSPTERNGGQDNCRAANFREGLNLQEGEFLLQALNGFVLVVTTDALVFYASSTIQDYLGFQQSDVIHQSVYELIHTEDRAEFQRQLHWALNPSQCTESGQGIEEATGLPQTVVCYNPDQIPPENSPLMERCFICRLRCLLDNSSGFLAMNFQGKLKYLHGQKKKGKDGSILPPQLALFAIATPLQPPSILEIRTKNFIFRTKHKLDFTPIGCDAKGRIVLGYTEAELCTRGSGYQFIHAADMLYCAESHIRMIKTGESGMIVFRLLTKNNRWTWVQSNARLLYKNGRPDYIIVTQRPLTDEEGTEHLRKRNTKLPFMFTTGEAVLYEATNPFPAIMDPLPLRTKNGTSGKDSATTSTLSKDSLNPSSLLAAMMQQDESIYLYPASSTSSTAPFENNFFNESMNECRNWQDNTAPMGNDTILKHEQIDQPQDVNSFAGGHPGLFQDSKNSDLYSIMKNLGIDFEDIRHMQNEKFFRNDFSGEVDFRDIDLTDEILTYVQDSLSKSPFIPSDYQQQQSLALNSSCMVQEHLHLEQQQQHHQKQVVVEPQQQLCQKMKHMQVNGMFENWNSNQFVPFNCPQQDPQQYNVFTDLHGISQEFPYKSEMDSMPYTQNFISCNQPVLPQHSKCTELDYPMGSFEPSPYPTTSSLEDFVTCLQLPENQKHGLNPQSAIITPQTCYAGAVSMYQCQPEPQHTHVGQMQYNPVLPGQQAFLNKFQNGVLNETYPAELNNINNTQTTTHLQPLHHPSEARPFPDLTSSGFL
# SR-BI DiI inh: inhibitors of mouse SR-BI mediated HDL lipid uptake | Q61009 | ldlA[mSR-BI] CHO cells, DiI-HDL uptake fluorescence, 3 h | inhibition, % at 12.5 µM | hit rate 0.96% among 320,000 | AID 488896;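 active = mean replicate inhibition of at least 70% and a set share of replicates each scoring 70 or more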;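 note: 0% = median of neutral control wells and 100% = median of positive control wells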
# CR mimetic SO: lowers age-related superoxide in aged yeast cells; hit rate 0.18% among 330,000; superoxide response (% of plate mean), % at 10 µM; S. cerevisiae aged cells, superoxide DHE fluorescence; active compounds read low; AID 2690;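 active = superoxide response under a set limit, about three screen SD below normal, cut at about 65% in these data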;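 note: yeast aged for seven days with compound at 30 °C before DHE staining; 100% = average MFI of all compound-treated wells on the plate with controls excluded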
# * hit, by the source's call; · = no result given. Hits are enriched below; roughly 4.3% of the tested compounds scored in any of these assays.
SMILES,Lipid droplet,SR-BI DiI-HDL act,SMARCA2 activ,AHR act,SR-BI DiI inh,CR mimetic SO
NC(=S)NNc1ccnc2cc(Cl)ccc12,-7.5,-90.3,-0.4,4.1,90.3*,100.8
Cc1cc(C(=O)N/N=C/c2cccc([N+](=O)[O-])c2O)n[nH]1,-0.7,0.7,-2.3,20.6,-0.7,108.6
CS(=O)(=O)c1ccccc1C(=O)Nc1cc(Cl)ccc1-n1cncn1,·,-10.3,-1.9,4.5,10.3,96.3
COCCn1c(SCC(=O)Nc2ccc(F)cc2F)nc2c([nH]c3ccccc32)c1=O,2.2,-9.8,-3.3,70.8*,9.8,103.2
Cc1cccnc1NS(=O)(=O)c1ccccc1,·,·,7.9*,·,·,·
NS(=O)(=O)c1ccc(NC(=S)Nc2ccc(S(=O)(=O)N3CCCC3)cc2)cc1,-21.5,-7.3,-1.1,-2.8,7.3,109.1
C/C(=N\NC(=O)CC1N=C(Cc2ccccc2)NNC1=O)c1ccncc1 (configuration not stated),1.7,12.9,0.9,56.7*,-12.9,107.9
O=C(Nc1ccc(N2CCOCC2)c(Cl)c1)c1cc2ccccc2o1,16.9,-84.9,·,4.0,84.9*,113.9
COc1ccccc1NC(=O)Cn1cnc2sc(C(=O)Nc3ccc(OC)c(OC)c3)c(C)c2c1=O,-37.0,-83.0,-1.4,4.7,83.0*,118.7
O=C(N/N=C\c1ccccc1)c1cccc(C(=O)N/N=C\c2ccccc2)n1,·,·,1.5,70.5*,·,89.5
Cc1ccc(/C=N/Nc2nncc(-c3ccccc3)n2)o1,-12.0,-8.9,2.4,-1.2,8.9,114.6
Cc1cc(C)nc(N2CCC(C(=O)NC3CCCCCC3)CC2)n1,·,5.4,3.2,0.3,-5.4,74.7
Cc1cc(Nc2ccc(F)cc2)n2nc(C)nc2n1,·,14.1,-0.4,6.4,-14.1,85.8
Cn1c2ccccc2c2nnc(SCC(=O)NC3CCCC3)nc21,-0.6,16.3,3.0,-0.6,-16.3,96.0
CCOc1ccc(-n2c(SC/C=C/c3ccccc3)nnc2-c2cccs2)cc1,·,·,-3.3,·,·,·
Cc1cccc(OCC(=O)Nc2ccc(N3CCCC3)cc2)c1C,·,-71.2,-4.9,0.5,71.2*,84.0
O=C(CSc1nc2ccccc2[nH]1)NCc1ccc2c(c1)OCO2,-14.1,23.8,-2.1,54.8*,-23.8,97.4
COc1ccc(-c2ccc3c(N)c(C(=O)c4cccc(OC)c4)sc3n2)cc1,13.2,-25.3,-3.1,77.3*,25.3,99.2
CNc1cc([N+](=O)[O-])ccc1N/C=C/C(=O)c1cccs1,-6.4,-25.2,5.9,74.0*,25.2,104.2
COc1ccc(S[C@]2(C(=O)N3CCOCC3)CC(=O)N(C(=O)/C=C/c3ccccc3)[C@@H]2c2ccc(OC)cc2)cc1,·,·,-1.6,·,·,·
COc1ccccc1/C=N/NC(=O)c1cccc2ccccc12,-2.2,-77.0,-1.2,7.7,77.0*,87.9
COc1ccccc1NS(=O)(=O)c1cc(NC(=O)c2ccccc2C)ccc1N1CCOCC1,·,-5.4,0.5,·,5.4,·
C[C@@H]1CC(=O)NN=C1c1ccc(NN=C(C#N)C#N)cc1,·,·,-6.2,·,·,·
Nn1c(-c2cccs2)nc2sc3c(c2c1=O)CCCC3,·,-19.8,0.2,58.1*,19.8,112.7
Cc1cc(C(=O)CSc2nc(N)cc(=O)[nH]2)c(C)n1CCc1ccc(F)cc1,·,-89.8,-1.8,-2.9,89.8*,99.7
SMILES,Lipid droplet,SR-BI DiI-HDL act,SMARCA2 activ,AHR act,SR-BI DiI inh,CR mimetic SO
Cc1ccc(NC(=O)C2=CC(c3cccs3)=NS(=O)(=O)N2C)cc1,3.8,-39.3,-3.0,64.3*,39.3,92.2
COc1cccc(/C=N/Nc2nc3ccccc3[nH]2)c1O,-6.3,·,-4.3,60.5*,·,101.0
Nn1c(SCC(=O)Nc2cccc3ccccc23)nnc1-c1cc(-c2ccccc2)n[nH]1,·,·,-2.5,·,·,·
CCCCOc1ccc(C(=O)N=c2sccn2C)cc1OC,15.5,-45.5,2.8,-10.7,45.5,99.7
CC(=O)Nc1nc(C)c(-c2csc(Nc3cccc([N+](=O)[O-])c3)n2)s1,9.6,-48.9,0.5,-6.2,48.9,103.8
O=C(C(=O)N1CCN(S(=O)(=O)c2ccc(F)cc2)CC1)c1cccc(C(F)(F)F)c1,·,·,-4.8,·,·,·
O=C(NC(=S)N1CCN(c2nc(-c3ccccc3)cs2)CC1)c1cncc(Br)c1,-52.4,2.3,9.8*,4.1,-2.3,108.8
CCN(CC)C(=O)CSc1nnc(-c2ccc(C(C)(C)C)cc2)n1Cc1ccco1,·,·,-4.6,·,·,·
CC1(C)CC2(CC(c3ccccc3)c3ccc(O)cc3O2)NC(=S)N1 (configuration not stated),3.0,-72.0,-1.3,0.5,72.0*,115.8
COc1ccc(OC)c(NC(=O)Cc2csc(NC(=O)Nc3ccccc3OC)n2)c1,·,-76.3,-1.3,2.6,76.3*,104.9
CCCOc1ccc(C2C3=C(Nc4nc(N)[nH]c(=O)c42)c2ccccc2C3=O)cc1 (configuration not stated),-0.6,·,-4.0,-1.8,·,105.0
CC(C)(C)c1ccc(-c2nnc(SCC(=O)Nc3ccc(S(=O)(=O)Nc4nccs4)cc3)n2-c2ccc(Cl)cc2)cc1,·,·,1.1,·,·,·
Cc1cccc(CCNC(=O)c2cc(S(=O)(=O)N3CCOCC3)cn2C)c1,-1.2,-2.5,-1.8,5.8,2.5,96.8
CCOC(=O)c1c(C)nc(C)c(C(=O)OCC)c1-c1ccccc1,-18.9,8.3,·,3.1,-8.3,85.3
Cn1nc(-c2ccc(Cl)cc2)c2cc(C(=O)N3CCOCC3)sc21,·,-59.5,-1.6,54.7*,59.5,98.8
CN(Cc1ccccc1)C(=O)c1cccc(NC(=O)Cc2ccc(NC(=O)C3CCCN(C(=O)C4CCCCC4)C3)cc2)c1 (configuration not stated),·,-74.8,-3.2,·,74.8*,·
CN(C)[C@H]1CCN(c2ccc3c(c2)OCCCN(C2CC2)S3(=O)=O)C1,·,·,-3.1,·,·,·
COc1cc(/C=N/NC(=O)c2ccccc2O)ccc1OCC(=O)Nc1ccccc1,-4.3,-17.2,1.8,7.8,17.2,95.9
Cc1cc(C(=O)Nc2ccc(Cl)cc2)c2ccccc2n1,-0.3,-9.6,-3.8,65.7*,9.6,101.3
COc1cccc(C2CC=C(C(=O)O)CN2S(=O)(=O)c2ccc(C)cc2)c1 (configuration not stated),·,·,-1.2,·,·,·
CCCc1ccc(OCc2ccc(C(=O)NCc3cccnc3)o2)c(OC)c1,2.0,-20.1,0.7,50.5*,20.1,134.2
O=C(CN1CCOCC1)Nc1c2c(nc3ccccc13)N(Cc1ccccc1)CC2,-5.1,21.7,1.2,55.1*,-21.7,98.6
CSc1ccc(C#N)cc1NC(=O)c1ccc(Cl)cc1Cl,5.1,-48.5,2.5,59.2*,48.5,82.0
Cc1ccc(C)c(NC(=O)N2CCc3ccccc3C2)c1,-2.9,-1.2,3.3,-2.4,1.2,122.7
O=C(N/N=C/c1ccc(Br)o1)c1cccnc1,0.2,-12.7,-2.7,15.3,12.7,86.2
O=C(NCc1cccnc1)c1ccc(COc2cccc3ccccc23)o1,·,·,-7.7,77.5*,·,105.0
Cc1ccc2nc(SC(C)C(=O)N3CCOCC3)[nH]c2c1 (configuration not stated),-7.2,4.2,3.1,49.7*,-4.2,106.0
